AHR activator = human AHR activation. P35869. AHR-responsive luciferase reporter cells, luminescence. activation, % at 5 µM. 320,000 tested, 2.5% active; in the data active means activation above about 47%;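 further: 0% = vehicle wells and 100% = reference agonist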
Target sequence (P35869 whole entry, looked up): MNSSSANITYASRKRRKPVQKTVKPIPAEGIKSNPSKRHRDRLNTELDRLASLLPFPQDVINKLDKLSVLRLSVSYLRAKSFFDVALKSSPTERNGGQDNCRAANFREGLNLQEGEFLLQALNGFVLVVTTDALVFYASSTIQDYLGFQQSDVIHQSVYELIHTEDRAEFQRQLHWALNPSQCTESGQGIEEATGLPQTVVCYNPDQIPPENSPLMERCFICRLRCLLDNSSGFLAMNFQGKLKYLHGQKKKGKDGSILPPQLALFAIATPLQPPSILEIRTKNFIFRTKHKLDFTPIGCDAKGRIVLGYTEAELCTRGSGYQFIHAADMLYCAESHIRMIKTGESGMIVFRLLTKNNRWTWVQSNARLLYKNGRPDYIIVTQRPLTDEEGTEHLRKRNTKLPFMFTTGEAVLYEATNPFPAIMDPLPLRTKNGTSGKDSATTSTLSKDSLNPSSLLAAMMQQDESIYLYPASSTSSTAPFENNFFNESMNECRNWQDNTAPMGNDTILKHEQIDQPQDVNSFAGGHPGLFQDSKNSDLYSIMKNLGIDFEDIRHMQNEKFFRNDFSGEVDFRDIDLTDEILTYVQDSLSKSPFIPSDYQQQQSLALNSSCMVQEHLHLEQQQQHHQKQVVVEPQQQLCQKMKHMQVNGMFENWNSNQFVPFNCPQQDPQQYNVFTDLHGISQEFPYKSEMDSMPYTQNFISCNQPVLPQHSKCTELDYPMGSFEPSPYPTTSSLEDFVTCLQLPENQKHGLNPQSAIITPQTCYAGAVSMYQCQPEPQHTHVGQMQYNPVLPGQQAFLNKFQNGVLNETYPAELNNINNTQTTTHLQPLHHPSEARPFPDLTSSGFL
SMARCA2 activ = activators of SMARCA2 function; activation, % at 9.1 µM; 370,000 tested, 1% active; AID 652017; MG213 cells, MMTV-luciferase reporter, dexamethasone, overnight; in the data active means activation above about 7.8%;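 further: 0% = vehicle wells and 100% = reference activator wells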
Efflux pump inh = blocks antifungal efflux pumps in multiplex yeast assay; S. cerevisiae Candida pump triplex, Nile Red efflux; inhibition, % at 10 µM; 330,000 tested, 0.44% active; AID 485275;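 active means plate passing quality check with inhibition over a set limit, or well fluorescence over plate mean plus 4 SD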;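 further: Nile Red retained in pooled yeast measured as flow cytometry median fluorescence; 0% = buffer negative control and 100% = Enniatin B positive control; higher means more Nile Red kept so more efflux inhibition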
TbMetRS inhib = blocks T. brucei methionyl-tRNA synthetase activity. AID 624268. purified T. brucei MetRS, ATP depletion, Kinase-Glo luminescence. 360,000 tested, 0.4% active. inhibition, % at 11.9 µM;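 active means inhibition above a per-plate cutoff of the control wells' mean inhibition plus 3 SD, cut at about 5.5% in these data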;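 further: 0% = DMSO wells median and 100% = median of wells with control inhibitor compound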
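Assay system: T. brucei methionyl-tRNA synthetase, purified | Medium: HEPES buffer with MgCl2, KCl, DTT, spermine, BSA, pyrophosphatase | Compound: 11.9 µM single point | Incubation: 15 min enzyme-compound preincubation, 2 h reaction, 10 min detection, 25 °C | Measured by: Kinase-Glo luciferase luminescence reporting remaining unconsumed ATP | Measure: % inhibition normalized to control-well medians | Replication: Singlicate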
H9c2 TAG inh = triacylglycerol accumulation inhibition | H9c2 cells, Nile Red lipid (TAG) fluorescence; cells loaded with 200 µM oleic acid | inhibition, % at 12.5 µM | 230,000 tested, 0.66% active;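 active means pattern-corrected inhibition of lipid staining of at least 50% with the nuclear-stain viability signal not falling by more than 50%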;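 further: 0% = DMSO wells and 100% = triacsin C control wells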
* hit, by the source's call. The list is not random: actives were taken first. Their share in the collection is about 4.1%.

`Cc1[nH]c2ccccc2c1C(=O)CSc1ccccn1` gave AHR activator 53*, SMARCA2 activ -1, Efflux pump inh 0, TbMetRS inhib -1 and H9c2 TAG inh 3.
Screening Nc1c(C(=O)c2ccc(Br)s2)oc2ccccc12 returned AHR activator 68*, SMARCA2 activ 7, Efflux pump inh 0, TbMetRS inhib 1 and H9c2 TAG inh 23.
`CC1CC1c1ccc(/C=C(\C#N)C(=O)Nc2ccccc2Cl)o1` (centres undefined) gave AHR activator 50*, SMARCA2 activ 3, Efflux pump inh 0 and TbMetRS inhib 0.
For O=C/C(=C\Nc1ccc(Cl)cn1)c1nc2cc(Cl)ccc2o1 the results were AHR activator 51*, SMARCA2 activ -3, Efflux pump inh 0, TbMetRS inhib 0 and H9c2 TAG inh -8.
`CC(/C=C1\SC(=S)N(NC(=O)c2cccc(O)c2)C1=O)=C\c1ccccc1` gave AHR activator -3, SMARCA2 activ 0, Efflux pump inh 0 and TbMetRS inhib 1.
Cc1nn(-c2nc3ccccc3s2)c(N)c1-c1ccc(Cl)cc1 was read as AHR activator 77*, SMARCA2 activ 1, Efflux pump inh 0, TbMetRS inhib 0 and H9c2 TAG inh -11.
`COc1cc2c(cc1NC(=O)c1cccc([N+](=O)[O-])c1)oc1ccccc12` gave AHR activator 58*, SMARCA2 activ 1, Efflux pump inh 0, TbMetRS inhib -1 and H9c2 TAG inh 22.
`COc1ccc2cc(-c3cccc4[nH]cc(C)c34)ccc2c1` gave SMARCA2 activ -2.
Screening O=C(CSc1nnc(-c2cccc(Cl)c2)n1Cc1ccco1)Nc1ccc2c(c1)OCO2 returned SMARCA2 activ -5.
COC(=O)c1nn(-c2ccc3c(c2)CCN3C(C)=O)cc1O was read as AHR activator 1, SMARCA2 activ -5, Efflux pump inh 0 and TbMetRS inhib -2.
`CCCCOCCCNC(=O)C[C@H]1C[C@@]2(C(=O)OC)C(=C[C@H](C(C)(C)C)O[C@@H]2C)N(CCC2=CCCCC2)C1=O` gave SMARCA2 activ -4.
O=C(NN1C(=O)c2cc(Br)ccc2NC1c1ccccc1Cl)c1ccncc1 (centres undefined) was read as AHR activator 49*, SMARCA2 activ -3, Efflux pump inh 0 and TbMetRS inhib -1.
Screening C=CCCC(=O)Nc1nc(C)c(-c2csc(Nc3cc(Cl)ccc3OC)n2)s1 returned AHR activator 72*, SMARCA2 activ 0, Efflux pump inh 0, TbMetRS inhib 0 and H9c2 TAG inh 0.
CCn1c(=N)n(CC(=O)c2ccc(Cl)c(Cl)c2)c2ccccc21 was read as AHR activator 65*, SMARCA2 activ 3, Efflux pump inh 0 and TbMetRS inhib 2.
Screening O=C(NC(=S)Nc1ccccc1N1CCN(C(=O)c2ccccc2)CC1)c1ccccc1F returned AHR activator 2, SMARCA2 activ -1, Efflux pump inh 0, TbMetRS inhib 0 and H9c2 TAG inh 10.
Cc1oc2c(c1C(=O)O)C(=O)c1ccccc1C2=O was read as AHR activator 11, SMARCA2 activ -3, Efflux pump inh 0, TbMetRS inhib 1 and H9c2 TAG inh -2.
COc1cccc(-n2nc(C(=O)Nc3ccc4c(c3)OCO4)c3ccccc3c2=O)c1 was read as AHR activator 14, Efflux pump inh 0, TbMetRS inhib 0 and H9c2 TAG inh 8.
`O=C(Nc1ccc2c(c1)OCO2)c1ccc([N+](=O)[O-])cc1[N+](=O)[O-]` gave AHR activator 72*, SMARCA2 activ 2, Efflux pump inh 0 and TbMetRS inhib 1.
`CCOC(=O)Cc1c(C)nc2c(-c3ccc(Cl)cc3)cnn2c1C` gave AHR activator 65*, SMARCA2 activ 2, Efflux pump inh 1, TbMetRS inhib -1 and H9c2 TAG inh 4.
For CC1CCN(C(=O)c2ccc3c(c2NCCO)C(=O)c2ccccc2C3=O)CC1 the results were AHR activator 3, SMARCA2 activ -2, Efflux pump inh 0, TbMetRS inhib -1 and H9c2 TAG inh 118*.
For Cc1cccc(Nc2n[nH]c(C)c2[N+](=O)[O-])c1 the results were AHR activator 59*, SMARCA2 activ 4, Efflux pump inh 1 and TbMetRS inhib -1.
For CCN(CC)C(=O)CSc1nnc(-c2cccs2)o1 the results were SMARCA2 activ 3.
COc1ccccc1NC(=O)C1=C(C)NC(=O)NC1c1ccccc1[N+](=O)[O-] (centres undefined) was read as AHR activator 71*, SMARCA2 activ 3, Efflux pump inh 0, TbMetRS inhib 0 and H9c2 TAG inh -6.
For COC(=O)[C@H](C(C)C)N(CCc1cn(Cc2ccccc2)nn1)S(=O)(=O)c1ccccc1Br the results were SMARCA2 activ -1.
`Cc1cc2n(n1)C(c1ccc(N(C)C)cc1)Nc1ccccc1-2` (centres undefined) gave AHR activator 82*, SMARCA2 activ 1, Efflux pump inh 0 and TbMetRS inhib 0.
`COC(=O)[C@]12C[C@H](CC(=O)N3CCSCC3)C(=O)N(Cc3ccccc3)C1=C[C@H](C1CCCC1)O[C@@H]2C` gave SMARCA2 activ -4.
For CC(=O)N1N=C2c3ccccc3CCC2C1c1cccs1 (centres undefined) the results were AHR activator 60*, SMARCA2 activ 1, Efflux pump inh 0, TbMetRS inhib 0 and H9c2 TAG inh -12.
COc1ccc(CC(N)c2csc(NC(=O)c3cc(C(C)(C)C)nn3Cc3ccccc3)n2)cc1 (centres undefined) was read as SMARCA2 activ -8, TbMetRS inhib -1 and H9c2 TAG inh 112*.
Screening O=C(N1CCN(c2ccccn2)CC1)N1c2ccccc2Sc2ccccc21 returned AHR activator -1, SMARCA2 activ -2, Efflux pump inh 0, TbMetRS inhib 0 and H9c2 TAG inh 58*.
For COC(=O)c1[nH]c2ccc(C)cc2c1NC(=O)CN1CCc2cc(OC)c(OC)cc2C1 the results were AHR activator 4, SMARCA2 activ 1, Efflux pump inh 0, TbMetRS inhib 1 and H9c2 TAG inh -71.
For CCCCc1cc2c(c(NC(=O)CC)n1)c(=O)oc1ccccc12 the results were SMARCA2 activ 0 and TbMetRS inhib -1.
For CN(Cc1ccccc1)c1nc(N)c([N+](=O)[O-])c(Nc2cccc(F)c2)n1 the results were AHR activator 48*, SMARCA2 activ 1, Efflux pump inh 0 and TbMetRS inhib 0.
For COc1cccc(/C=N/n2c(SC)nnc2-c2ccccc2)c1OC the results were AHR activator 61*, SMARCA2 activ 0, Efflux pump inh 0 and TbMetRS inhib 0.
For C=CCN1[C@@H](Cc2ccccc2)COc2cc(F)ccc2S1(=O)=O the results were SMARCA2 activ 0.
C=CCn1cccc(C(=O)Nc2ccc(Cl)cc2)c1=O was read as AHR activator 51*, SMARCA2 activ -2, Efflux pump inh 0 and TbMetRS inhib 1.
Screening CC(C)(C)c1ccccc1NC(=O)c1cc(-c2ccncc2)nc2ccccc12 returned AHR activator 52*, SMARCA2 activ -4, Efflux pump inh 0, TbMetRS inhib 0 and H9c2 TAG inh 4.
Screening CN(C)c1ccc(/C=N\Nc2ccccn2)cc1 returned AHR activator 11, SMARCA2 activ 4, Efflux pump inh 0 and TbMetRS inhib 0.

Compound activity as filed in PubChem BioAssay.
